NF-kB expr up = activators of NF-kB expression in neurons, primary screen, cell-based, HTS; AID 1239, 2008; fold change at 12.5 µM; human neuronal cells, NF-kB reporter expression; active compounds read high; actives 1.6% (n = 190,000); in the data active = fold change above about 3.3
STAT3 activator = IL-6 driven STAT3 reporter potentiators, primary screen, U3A cells, luciferase, luminescence, MLSCN library; AID 871, 2007; activation (% of control), % at 5.6 µM; actives 0.91% (n = 190,000); IL-6 STAT3-luciferase reporter; 100% = signal with IL-6 EC80 alone;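 active = activation above the screen-wide mean of compound activation plus 3 SD, cut at about 130% in these data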
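System – human U3A cells carrying STAT3-luciferase construct · Probe or stimulus – Interleukin-6, 33 ng/mL · Schedule – compound 1 h, then IL-6 6 h at 37 °C · Signal – luminescence from STAT3-driven luciferase reporter · Evaluation – percent of IL-6-only median luminescence · Benchmarks – IL-6-only high control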
STAT1 act = STAT1 signaling activators, primary screen, cell-based, HTS, luciferase reporter. NIH 3T3 STAT1-luciferase reporter, IFN-gamma, luminescence; 100% = IFN-gamma alone, no compound. activation (% of control), % at 5.5 µM. actives 2.6% (n = 200,000). AID 932, 2007;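 active = activation above the screen-wide mean activation plus 3 SD, cut at about 130% in these data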
STAT3 inh = IL-6 driven STAT3 reporter inhibitors, primary screen, U3A cells, luciferase, luminescence, MLSCN library; IL-6 STAT3-luciferase reporter; host cell line lacks STAT1; actives 0.89% (n = 190,000); inhibition, % at 5.5 µM;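 active = inhibition above the mean inhibition across all screened compounds plus 3 SD, cut at about 44% in these data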
APP 5'UTR act = activators of APP 5'UTR luciferase reporter, primary screen, SH-SY5Y cells. SH-SY5Y APP 5'UTR luciferase reporter, luminescence; zero percent = DMSO vehicle wells. activation, % at 2 µM. actives 1% (n = 190,000). AID 1276, 2008;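 active = activation above a set limit, based on mean plus 3 SD of controls, cut at about 140% in these data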
STAT1 blocker = STAT1 signaling inhibitors, primary screen, cell-based, HTS, luciferase reporter; NIH 3T3 STAT1-luciferase reporter, IFN-gamma, luminescence; inhibition, % at 5.5 µM; actives 0.35% (n = 200,000);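 active = inhibition above a set limit, the mean inhibition across all tested compounds plus 3 SD, cut at about 34% in these data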
Each line names hits and unclear results; the compound was inactive in the other large screens. The list is not random: actives were taken first. Their share in the collection is about 5.1%.

Cc1ccc(C(=O)CSc2nnc(C(C)C)n2C)cc1C	NF-kB expr up 3.4
Cc1c(Nc2ccc(C=O)cc2)c(=O)n(-c2ccccc2)n1C	none
COC(=O)c1ccc(CSCC(=O)Nc2ccccc2)cc1	none
COC(=O)c1ccc(N=NNc2ccc(C(=O)OC)cc2)cc1	NF-kB expr up 3.5, STAT1 act 148.0
CCC(=O)Nc1ccc(NC(=O)c2ccccn2)cn1	STAT1 act 130
CCc1ccc(CN(C(=O)c2cc3ccccc3oc2=O)C2CCS(=O)(=O)C2)cc1 (centres undefined)	NF-kB expr up 4.1, STAT1 act 129
Cc1ccc(-c2nnc(Sc3nc4ccccc4o3)c3ccccc23)cc1	NF-kB expr up 4.86
COc1cc(/C=N/N=C(N)N)ccc1OCc1ccc(Cl)cc1	APP 5'UTR act 180
CCOC(=O)c1cnc2nc[nH]n2c1=O	none
CC1(C)CC(=O)C2=C(C1)N(c1ccc(F)cc1)C(=O)C2(NC(=O)c1ccccc1)C(F)(F)F (centres undefined)	none
COC(=O)c1ccc(NC(=O)CN(c2ccc(OC)cc2)S(C)(=O)=O)cc1	STAT1 act 134
O=C(N/N=C/c1ccsc1)c1ccccn1	none
Cc1cc(C(=O)NCc2ccco2)no1	none
CC1=C(C(=O)OCC2CCCO2)C(c2ccccc2)C2=C(CC(C)(C)CC2=O)N1 (centres undefined)	none
Nc1ccc(CCc2nc3ccccc3o2)cc1	STAT1 act 138, APP 5'UTR act 163
Cc1ccc(SCC(=O)Nc2ccc(F)cc2[N+](=O)[O-])cc1C	none
O=[N+]([O-])c1ccc(N/N=C/c2ccc[nH]2)cc1	NF-kB expr up 25.8
C(=N\NC1=Nc2cccc3cccc1c23)/c1cccnc1	STAT1 act 150.1
CN(C)S(=O)(=O)c1cccc(-c2cn3cc(Cl)ccc3n2)c1	none
COc1ccc(S(=O)(=O)n2nc(OC(=O)c3cccs3)cc2NC(=O)c2cccs2)cc1	none (no result: STAT3 activator, STAT3 inh)
CCOC(=O)CNC(=S)N1CCn2c(nc3ccccc32)C1	none
CCOC(=O)C(Cc1ccccc1)c1ccnc2ncnn12 (centres undefined)	none
Clc1ccc(CN=C2Nc3ccccc3CS2)cc1	NF-kB expr up 4.8
Cc1cc(/C=N\NC(=O)CC(=O)NC2CCCCC2)c(C)n1-c1ccc(Cl)c(Cl)c1	none
Cc1ccc(-c2nc3cccnc3s2)cc1NS(C)(=O)=O	STAT1 act 139 (no result: STAT3 activator, STAT3 inh)
Cc1cc(N)n2ncc(-c3ccccc3)c2n1	STAT1 act 150
CC(/C=N/NC(=O)c1cccs1)=C\c1ccccc1	NF-kB expr up 8.5, STAT1 act 134, APP 5'UTR act 188
CCN1/C(=C\C(=S)Nc2ccccc2)Sc2ccccc21	STAT1 act 144
CCc1ccc(-c2nc(CCl)cs2)cc1	STAT1 act 147
CC(C)(C)c1csc(N/N=C/c2cccnc2)n1	STAT1 act 150
COc1ccc2nc(SCC(=O)c3ccco3)[nH]c2c1	STAT1 act 130
CCOC(=O)c1cnc(Nc2nc3ccccc3o2)nc1CSc1ncccn1	none (no result: NF-kB expr up)
COCCn1c(C)cc(C(=O)CSc2nc3ccccc3c(=O)[nH]2)c1C	STAT1 act 142
O=C1c2ccccc2C(=O)N1CCN1CCc2ccccc21	STAT1 act 132
COc1cccc(N=c2oc3ccc(OC)cc3cc2-c2nc3ccccc3[nH]2)c1	STAT3 activator 151.4, STAT1 act 134.8
Cc1ccccc1-c1nc(Cc2ccccc2)no1	STAT1 act 140
O=C(Oc1c(CN2CCOCC2)cc(Cl)c2cccnc12)c1ccc(F)cc1	NF-kB expr up 7.6
CC1CCN(c2nc3c(c(=O)[nH]c(=O)n3C)n2CC(C)CSc2nnnn2-c2ccccc2)CC1 (centres undefined)	none
Cc1nc(C)c(/C(O)=C/c2nc3ccccc3oc2=O)s1	NF-kB expr up 4.75
c1ccc(-c2noc(-c3cccnc3)n2)cc1	NF-kB expr up 3.4, STAT1 act 150
O=c1cc(CN2CCCc3ccccc32)nc2sccn12	none
COc1ccc2c(Cl)c(C(=O)NCC3CCCO3)sc2c1Cl (centres undefined)	none
COc1ccc2nc(NC(=O)CSc3nnnn3C3CCCCC3)sc2c1	none
CCCOc1ccc(CC(=O)NNC(=S)Nc2ccccc2)cc1Br	NF-kB expr up 3.31
COc1ccc(C(=O)C2CC2c2ccc3c(c2)OCO3)cc1 (centres undefined)	none
CCCCCCCOc1ccc(OC(=O)c2cccnc2)cc1	NF-kB expr up 10.5
O=C(Oc1ccccc1C(=O)Nc1ccccc1)c1ccccc1Br	NF-kB expr up 3.7
COc1ccc(-c2csc(=Nc3c(C)n(C)n(-c4ccccc4)c3=O)n2C(C)(C)C)cc1	none
COc1cccc(OCc2nc3ccccc3[nH]2)c1	NF-kB expr up 3.4
Fc1ccc2nc(Nc3ccccc3)sc2c1	NF-kB expr up 3.7, STAT1 act 140
COC(=O)c1ccc(OCCOc2ccc(C(=O)OC)cc2)cc1	none
COc1ccc(CC(=O)Nc2ccc3c(c2)CCC3)cc1	none
CN(C)/C=C1\Oc2ccc3ccccc3c2C1=O	NF-kB expr up 3.7, STAT1 act 135
COC(=O)c1ccc(N=NNc2ccccc2)cc1	STAT1 act 146.0
CNc1nc(-c2ccc(Cl)cc2)cs1	STAT1 act 131.5
Cc1cccc(C(=O)Nc2sc3c(c2C#N)CCCCC3)c1	NF-kB expr up 3.6, APP 5'UTR act 178
COc1ccc(-n2ncc3c(NCCN4CCOCC4)ncnc32)cc1	none
COC(=O)c1ccc(COc2ccc(/C=N/O)cc2OC)o1	none
COc1ccc(-c2cn3cc(C)ccc3n2)cc1OC	NF-kB expr up 5.67, STAT1 act 133.5, APP 5'UTR act 183.6
Cn1c(=O)c(C(=O)Nc2cccnc2)c(O)c2ccccc21	STAT3 activator 134 (no result: NF-kB expr up)
Cc1nc2sc(-c3ccccc3)cc2c(=O)n1/N=C/N(C)C	STAT1 act 147
COc1nnc(-c2ccc(N3CCCCC3)c(NC(C)=O)c2)c2ccccc12	none
COc1cc(SC)ccc1C(=O)Nc1ncc(C)s1	STAT3 inh 100.5, STAT1 blocker 89.7
CCCCNC(=O)CSc1nc2ccccc2c(=O)n1CC1COc2ccccc2O1 (centres undefined)	none
Cn1c(C(=O)NCC2CCCO2)cc2oc3ccccc3c21 (centres undefined)	STAT1 act 144

Screening results (PubChem BioAssay)
